EBI2 antag: antagonists of human EBI2 receptor | P32249 | EBI2 beta-arrestin recruitment, luminescence, 7a,25-OHC stimulated | inhibition, % at 5 µM | actives 0.81% (n = 360,000) | AID 651636; in the data active means inhibition above about 38%;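 further: enzyme fragment complementation signal reports receptor beta-arrestin coupling in cells; 0% = agonist plus DMSO wells and 100% = wells without agonist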
APJ antag: blocks the human apelin receptor APJ | actives 0.32% (n = 330,000) | inhibition, % at 20 µM | P35414 | CHO-K1 APJ beta-arrestin complementation, luminescence;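 active means inhibition above about 40% at 20 µM, limit read from the data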;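 further: cells challenged with 10 nM apelin-13 agonist together with compound; plate controls were apelin-13 plus DMSO wells for no effect and DMSO wells lacking apelin-13 for full effect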
APJ ag: agonists of human APJ apelin receptor. CHO-K1 APJ PathHunter beta-arrestin, luminescence; 0% DMSO wells, 100% apelin. activation, % at 20 µM. actives 0.11% (n = 330,000). AID 2520;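 active means activation more than six SD over the plate average, tested at 20 µM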;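 further: 0% = DMSO alone and 100% = apelin-13 at 10 nM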
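assay system = CHO-K1 APJ beta-arrestin complementation cell line | input = cell density 1000 per well | dosing = compound 20 µM once, DMSO 1% | timing = compound 90 min 25 °C, reagent 1 h | measured by = luminescence from split beta-galactosidase complementation, Galacton Star/Emerald II substrate | read-out basis = APJ agonist activity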
CCR6 antagonist: CCR6 (human) receptor antagonism | CHO-K1 CCR6 PathHunter beta-arrestin, luminescence, CCL20-stimulated | inhibition, % at 20 µM | actives 0.49% (n = 340,000) | AID 493098;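 active means compounds whose inhibition of the agonist-driven luminescence signal at 20 µM reaches about 50%, limit read from the data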;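 further: cells stimulated with CCL20 at 14 nM final; plate controls were DMSO with CCL20 for no effect and DMSO without agonist for full effect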
Target sequence (P51684 whole entry, looked up): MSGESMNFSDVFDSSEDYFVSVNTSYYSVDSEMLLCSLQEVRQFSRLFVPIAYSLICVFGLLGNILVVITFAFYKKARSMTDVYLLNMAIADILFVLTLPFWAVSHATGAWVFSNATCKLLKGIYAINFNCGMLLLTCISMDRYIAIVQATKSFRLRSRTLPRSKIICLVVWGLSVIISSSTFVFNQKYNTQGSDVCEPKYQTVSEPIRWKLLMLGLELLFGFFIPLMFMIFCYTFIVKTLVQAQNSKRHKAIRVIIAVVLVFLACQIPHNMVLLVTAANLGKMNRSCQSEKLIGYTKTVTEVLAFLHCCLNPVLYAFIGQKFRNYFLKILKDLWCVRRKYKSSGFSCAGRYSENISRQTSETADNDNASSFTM
FXN GAA850 act: activators of GAA850 frataxin (FXN) promoter; HEK293 lucGAA850 FXN promoter luciferase reporter, 24 h; percent of 10 µM SAHA response; activation, % at 6 µM; actives 0.56% (n = 360,000);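 active means activation above the average of all compounds screened plus 3 SD, cutoff fixed separately per campaign, cut at about 7.5% in these data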;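 further: 0% = DMSO wells and 100% = 10 µM SAHA wells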
CXCR6 inh: CXCR6 (human) receptor inhibition | AID 602244 | CHO-K1 PathHunter CXCR6 beta-arrestin, luminescence | inhibition, % at 20 µM | O00574 | actives 0.36% (n = 360,000); in the data active means inhibition above about 34%, passing the limit was not always enough;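 further: antagonist mode with CXCL16 agonist at 10 nM final; 0% = 10 nM CXCL16 with DMSO and 100% = unstimulated wells without agonist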
GAA30 FXN cntr: counter-screen for GAA850 frataxin promoter activators: GAA30 promoter activation. actives 66% (n = 1,900). activation, % at 6 µM. HEK293 lucGAA30 FXN promoter luciferase, 24 h; DMSO = 0%, 5 µM ipriflavone = 100%. AID 588350. shares compounds with FXN GAA850 act;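 active means mean activation above the mean of solvent-only control wells plus 3 SD, cut at about 22% in these data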;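 further: counterscreen of GAA850 promoter hits where activity marks nonselective or luminescence artifacts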
GAA850 confirm: GAA850 FXN promoter activation confirmation; shares compounds with FXN GAA850 act; HEK293 lucGAA850 FXN promoter luciferase reporter, 24 h; 100% = activation by SAHA; activation, % at 6 µM; actives 86% (n = 1,900); AID 588351;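 active means mean activation above a set limit taken from the primary screen, cut at about 8% in these data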;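 further: 0% = DMSO wells and 100% = 10 µM SAHA wells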
* = called active by the depositor; nt = no result shown. A selection: hits, their analogues and other compounds. The true share with any hit is near 2%.

SMILES	EBI2 antag	APJ antag	APJ ag	CCR6 antagonist	FXN GAA850 act	CXCR6 inh	GAA30 FXN cntr	GAA850 confirm
CCC(C)c1ccccc1N1CC(C(=O)Nc2cc(S(=O)(=O)N3CCOCC3)ccc2OC)CC1=O (centres undefined)	-6	-24	-1	2	3	1	nt	nt
COc1ccc2c(c1)OC[C@H]1[C@H]2N2C(=O)CN(CCc3c[nH]c4ccccc34)C(=O)[C@@]2(C)[C@H]1c1ccccc1	19	-2	-2	12	7.8*	3	22*	18*
Cc1cccc(NC(=O)Nc2ccc(Br)cc2)n1	-4	6	0	3	5	-2	nt	nt
COc1ccc(C2CC(C(F)(F)F)n3ncc(C(=O)NCC4CCCO4)c3N2)cc1OC (centres undefined)	0	35	-2	-6	8.2*	6	9	11*
O=C(O)c1ccc(N/N=C/c2ccc(-c3ccccc3)cc2)cc1	14	nt	nt	5	8.7*	7	88*	31*
O=C(CCS(=O)(=O)c1ccccc1)Nc1nc(-c2cccs2)cs1	12	8	-2	-4	8.8*	-8	-9	9.8*
c1ccc2nc3c(nc2c1)c1ccccc1n3CCN1CCOCC1	-5	-4	-5	5	12*	4	52*	24*
O=C1C=C(c2ccc(-c3ccccc3)cc2)C[C@@H](c2ccc(F)cc2)C1	24	2	-3	11	1	4	nt	nt
CCN(CC)c1ccc(S(=O)(=O)N2CCCCC2)cc1NC(=O)CSCc1c(C)noc1C	19	nt	nt	20	10*	-4	21	22*
CCOc1ccccc1N1CC(C(=O)Nc2cc(S(=O)(=O)N3CCOCC3)ccc2OC(C)C)CC1=O (centres undefined)	10	nt	nt	-7	10*	2	16	7
COc1ccc(C2N(c3ccc(Cl)cc3)C(=O)C3CCCN32)cc1 (centres undefined)	-2	14	-4	10	13*	1	-5	3
Cc1ccc(-c2cc(C(=O)NCCCN3CCOCC3)no2)cc1	5	8	-4	-1	-9	-7	nt	nt
CCCS/C(N)=N/N=C/c1cc(C)ccc1O	-3	-21	-4	12	8.6*	7	102*	33*
COc1ccc(N2C(=O)CC(N(CCc3ccc(OC)c(OC)c3)C(=S)Nc3ccccc3)C2=O)cc1 (centres undefined)	11	-10	1	8	8.4*	5	1	11*
CCCOc1ccc(-c2c(C(=O)N/N=C(\C)c3cccs3)nnn2-c2nonc2N)cc1	14	22	3	-5	0	-3	nt	nt
Fc1ccc(-c2nc3c4ccccc4ccn3c2Cc2ccccc2)cc1	-9	nt	nt	nt	1	5	nt	nt
Cc1cccn2c(=O)c3cc(C(=O)NC4CCCC4)c(=N)n(Cc4ccc(F)cc4)c3nc12	22	14	-2	11	0	11	nt	nt
O=C(c1ccc(F)cc1)N1CCN(c2ccccn2)CC1	-19	-1	-4	-5	-1	5	nt	nt
CCN(CC(=O)Nc1c(F)cccc1F)C(=O)COc1cccc2c1OC(C)(C)C2	4	7	1	-12	0	6	nt	nt
COc1cc(OC)cc(C(=O)Oc2ccc(/C=N/Nc3nc4ccccc4s3)cc2OC)c1	20	-16	5	-1	8.0*	2	116*	36*
CC(C)N1CCSC1=S	0	nt	nt	9	2	-10	nt	nt
COc1ccccc1-c1ccc2c(c1)C(C)(Cc1ccc(F)c(Cl)c1)C(=O)N2 (centres undefined)	20	nt	nt	nt	13*	-1	9	8.5*
CC1(C)CC1C(=O)Nc1ccc([N+](=O)[O-])cc1Br (centres undefined)	-15	7	2	12	7.8*	-2	18	7

High-throughput results as filed in PubChem BioAssay.
